Experimental data taken from ChEMBL document CHEMBL1123016, “Synthesis and biological activities of analogues of angiotensins II and III containing O-methyltyrosine and D-tryptophan” (J Med Chem, 1985).
Square brackets hold non-standard residues; d marks the D form. Peptide text beside a SMILES is read from it. Sar = CNCC(=O)O

What was measured:
Rattus norvegicus [1] = organism: Rattus norvegicus; assay: Compound was tested for antagonist activity in rat isolated uterus assay; pA2 is the negative logarithm of the concentration of antagonist that reduces the response to an ED50 dose of angiotensin II to the response to half the ED50 dose; assay type: functional; settings: read-out: pA2 (converted)
How it was run: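 Isolated uterus from diethylstilbestrol-primed female Sprague-Dawley rats (150-250 g), challenged every 12 min. Antagonist was given 2 min before an ED50 dose of ANG II. Where antagonism appeared non-competitive, each tissue received a single "pA2 dose" and the ANG II response was measured after 2 min (mean of four determinations). Otherwise values are mean ± SEM (number of animals).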

Rattus norvegicus [2] = organism: Rattus norvegicus; assay: Compound was tested for agonist activity in rat isolated uterus assay; assay type: functional
How it was run: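 Uteri from diethylstilbestrol-primed female Sprague-Dawley rats (150-250 g). Peptides were stored lyophilized at -20 °C, with 1 mg/mL stock solutions made weekly and assay dilutions made daily. Tissue was challenged every 12 min. Agonist activity is expressed relative to ANG II = 100%, as mean ± SEM with the number of animals.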

SMILES	Kb (Rattus norvegicus [1]) [µM]	Activity (Rattus norvegicus [2]) [%]
CC[C@H](C)[C@H](NC(=O)[C@H](Cc1ccc(OC)cc1)NC(=O)[C@@H](NC(=O)[C@H](CCCN=C(N)N)NC(=O)CNC)C(C)C)C(=O)N[C@@H](Cc1c[nH]cn1)C(=O)N1CCC[C@H]1C(=O)N[C@@H](Cc1ccccc1)C(=O)O	0.00794	<0.1
CC[C@H](C)[C@H](NC(=O)[C@H](Cc1ccc(O)cc1)NC(=O)[C@@H](NC(=O)[C@@H](N)CCCN=C(N)N)C(C)C)C(=O)N[C@@H](Cc1c[nH]cn1)C(=O)N1CCC[C@H]1C(=O)N[C@@H](Cc1c[nH]c2ccccc12)C(=O)O	0.2	<0.1
CC[C@H](C)[C@H](NC(=O)[C@@H]1CCCN1C(=O)[C@H](Cc1c[nH]cn1)NC(=O)[C@@H](NC(=O)[C@H](Cc1ccc(OC)cc1)NC(=O)[C@@H](NC(=O)[C@H](CCCN=C(N)N)NC(=O)CNC)C(C)C)[C@@H](C)CC)C(=O)O	0.0631	<0.1
CC[C@H](C)[C@H](NC(=O)[C@H](Cc1ccc(OC)cc1)NC(=O)[C@@H](NC(=O)[C@@H](N)CCCN=C(N)N)C(C)C)C(=O)N[C@@H](Cc1c[nH]cn1)C(=O)N1CCC[C@H]1C(=O)N[C@@H](Cc1ccccc1)C(=O)O	> 1	<0.1
CC[C@H](C)[C@H](NC(=O)[C@H](Cc1ccc(OC)cc1)NC(=O)[C@@H](NC(=O)[C@H](CCCN=C(N)N)NC(=O)CNC)C(C)C)C(=O)N[C@@H](Cc1c[nH]cn1)C(=O)N1CCC[C@H]1C(=O)N[C@@H](Cc1c[nH]c2ccccc12)C(=O)O	0.0794	<0.1
CC[C@H](C)[C@H](NC(=O)[C@H](Cc1ccc(OC)cc1)NC(=O)[C@@H](NC(=O)[C@@H](N)CCCN=C(N)N)C(C)C)C(=O)N[C@@H](Cc1c[nH]cn1)C(=O)N1CCC[C@H]1C(=O)N[C@@H](Cc1c[nH]c2ccccc12)C(=O)O	> 1	<0.1
CC[C@H](C)[C@H](NC(=O)[C@@H]1CCCN1C(=O)[C@H](Cc1c[nH]cn1)NC(=O)[C@@H](NC(=O)[C@H](Cc1ccc(OC)cc1)NC(=O)[C@@H](NC(=O)[C@@H](N)CCCN=C(N)N)C(C)C)[C@@H](C)CC)C(=O)O	> 1	<0.1
CC[C@H](C)[C@H](NC(=O)[C@H](Cc1ccc(O)cc1)NC(=O)[C@@H](NC(=O)[C@H](CCCN=C(N)N)NC(=O)CNC)C(C)C)C(=O)N[C@@H](Cc1c[nH]cn1)C(=O)N1CCC[C@H]1C(=O)N[C@@H](Cc1c[nH]c2ccccc12)C(=O)O	0.02	<0.1
CC[C@H](C)[C@H](NC(=O)[C@@H]1CCCN1C(=O)[C@H](Cc1c[nH]cn1)NC(=O)[C@@H](NC(=O)[C@H](Cc1ccc(O)cc1)NC(=O)[C@@H](NC(=O)[C@H](CCCN=C(N)N)NC(=O)CNC)C(C)C)[C@@H](C)CC)C(=O)O	0.002	<0.1
CC[C@H](C)[C@H](NC(=O)[C@H](Cc1c[nH]c2ccccc12)NC(=O)[C@@H](NC(=O)[C@@H](N)CCCN=C(N)N)C(C)C)C(=O)N[C@@H](Cc1c[nH]cn1)C(=O)N1CCC[C@H]1C(=O)N[C@@H](Cc1ccccc1)C(=O)O (H-RVWIHPF-OH)	> 1	<0.1
CC[C@H](C)[C@H](NC(=O)[C@@H]1CCCN1C(=O)[C@H](Cc1c[nH]cn1)NC(=O)[C@@H](NC(=O)[C@H](Cc1c[nH]c2ccccc12)NC(=O)[C@@H](NC(=O)[C@@H](N)CCCN=C(N)N)C(C)C)[C@@H](C)CC)C(=O)O (H-RVWIHPI-OH)	> 1	<0.1
CC[C@H](C)[C@H](NC(=O)[C@H](Cc1c[nH]c2ccccc12)NC(=O)[C@@H](NC(=O)[C@H](CCCN=C(N)N)NC(=O)CNC)C(C)C)C(=O)N[C@@H](Cc1c[nH]cn1)C(=O)N1CCC[C@H]1C(=O)N[C@@H](Cc1ccccc1)C(=O)O (H-[Sar]RVWIHPF-OH)	> 1	<0.1
